Assays:
[1] = Competitive inhibition of Escherichia coli beta-lactamase AmpC using nitrocefin as substrate by UV-Vis spectrophotometry
Outline: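 Pinacol esters were tested uncleaved and hydrolysed to free acid in 50 mM phosphate pH 7.4. Ki derived from IC50 plots assuming competitive inhibition.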

[2] = Competitive inhibition of wild type beta-lactamase TEM-1 (unknown origin) expressed in Escherichia coli using 6-beta-furylacryloylamido-penicillanic acid as substrate by spectrophotometry
Outline: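 TEM-1, purified. Reactions started by 0.3 nM enzyme in the AmpC assay buffer (50 mM Tris pH 7.0). FAP substrate, absorbance change at 340 nm. Inhibitor stocks were 50 mM in DMSO, diluted in phosphate pH 7. Ki from comparison of progress curves with and without inhibitor.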

[3] = Competitive inhibition of Escherichia coli beta-lactamase AmpC N289A mutant using nitrocefin as substrate by UV-Vis spectrophotometry

O=C(Cc1cccs1)N[C@H](B(O)O)c1cccc(C(=O)O)c1
Ki [1]: 1 nM
Ki [2]: 64 nM

CC(=O)/C=C/c1c(B(O)O)sc2ccccc12
Ki [1]: 240 nM

O=C(O)/C=C/c1c(B(O)O)sc2ccccc12
Ki [3]: 50 nM
Ki [1]: 90 nM

OB(O)c1cc2ccccc2s1
Ki [2]: 50000 nM
